Source: ChEMBL document CHEMBL4842319, “Synthesis of alkynylated 1,2,4-oxadiazole/1,2,3-1H-triazole glycoconjugates: Discovering new compounds for use in chemotherapy against lung carcinoma and Mycobacterium tuberculosis” (Eur J Med Chem, 2021)
≈ marks a conversion by molar mass, not a printed value.

How the values were obtained:
SK-MEL-103 = assay: Cytotoxicity against human SK-MEL-103 cells assessed as inhibition of cell proliferation at 25 uM incubated for 72 hrs by MTT assay relative to control; format: functional; design: scale not given: the % may be the effect or the level left
In short: (§1)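 Tumor lines from NCI. PC-3, HCT-116 and NCIH-460 were grown in RPMI 1640; SKMEL-103 and AGP-01 in DMEM; all with 10% FBS at 37 °C, 5% CO2. Seeding was 0.3×10⁶ cells/mL for SKMEL-103 and AGP-01, 0.1×10⁶ for PC-3 and NCIH-460, and 0.7×10⁵ for HCT-116. Cells were exposed to compound at 25 µM for 72 h. Cells were centrifuged, 1% MTT added for 3 h, formazan dissolved in DMSO and read at 570 nm.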

[1] = Cytotoxicity against human AGP01 cells assessed as inhibition of cell proliferation at 25 uM incubated for 72 hrs by MTT assay relative to control; format: functional; design: scale not given: the % may be the effect or the level left; in short: as §1
PC-3 = assay: Cytotoxicity against human PC-3 cells assessed as inhibition of cell proliferation at 25 uM incubated for 72 hrs by MTT assay relative to control; format: functional; design: scale not given: the % may be the effect or the level left; in short: as §1
NCI-H460 = assay: Cytotoxicity against human NCI-H460 cells assessed as inhibition of cell proliferation at 25 uM incubated for 72 hrs by MTT assay relative to control; format: functional; design: scale not given: the % may be the effect or the level left; in short: as §1
HCT-116 = assay: Cytotoxicity against human HCT-116 cells assessed as inhibition of cell proliferation at 25 uM incubated for 72 hrs by MTT assay relative to control; format: functional; design: scale not given: the % may be the effect or the level left; in short: as §1
[2] = system: Mycobacterium tuberculosis; assay: Antimycobacterial activity against Mycobacterium tuberculosis H37Ra ATCC 25177 assessed as inhibition of bacterial growth incubated for 9 days by resazurin microtiter assay; format: functional; settings: H37Ra ATCC 25177, 216 h, time 9 day
In short: (§2)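 REMA broth microdilution in 7H9-S medium, run in duplicate. Test compounds were serially two-fold diluted on the plate from 64 to 0.5 µg/mL. Inoculum taken from fresh Löwenstein-Jensen culture, adjusted to McFarland no. 1 and diluted 1:20. Plates were sealed and incubated at 37 °C in normal atmosphere for 9 days, then resazurin was added. Rifampicin and ethambutol served as standards. MIC reported in µg/mL.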

[3] = system: Mycobacterium tuberculosis; assay: Antimycobacterial activity against Mycobacterium tuberculosis H37Rv ATCC 27294 assessed as inhibition of bacterial growth incubated for 9 days by resazurin microtiter assay; format: functional; settings: H37Rv ATCC 27294, 216 h, time 9 day; in short: as §2
[4] = Cytotoxicity against mouse RAW264.7 cells assessed as reduction in cell viability incubated for 48 hrs by MTT assay; format: cell-based
In short: (§3)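 RAW 264.7 macrophages and HepG2 cells were cultured in DMEM at 37 °C, 5% CO2. For the assay, 10⁵ cells/well were preincubated for 24 h, then exposed to compounds at […] for 48 h, in duplicate. MTT (5 mg/mL in PBS) was added for 2 h and absorbance read at 570 nm. Untreated wells served as the negative control. CC50 obtained by regression analysis.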

[5] = Cytotoxicity against human HepG2 cells assessed as reduction in cell viability incubated for 48 hrs by MTT assay; format: cell-based; in short: as §3
[6] = Selectivity index, ratio of CC50 for mouse RAW264.7 cells to MIC for antimycobacterial activity against Mycobacterium tuberculosis H37Rv ATCC 27294; format: toxicity; settings: read-out: Selectivity Index
[7] = Selectivity index, ratio of CC50 for human HepG2 cells to MIC for antimycobacterial activity against Mycobacterium tuberculosis H37Rv ATCC 27294; format: toxicity; settings: read-out: Selectivity Index

Row | SMILES | Activity (SK-MEL-103) | Activity [1] | Activity (PC-3) | Activity (NCI-H460) | Activity (HCT-116) | MIC [2] | MIC [3] | CC50 at 48 h [4] | CC50 at 48 h [5] | selectivity ratio [6] | selectivity ratio [7]
1 | O=[N+]([O-])c1ccc(-c2noc(NC3CCCCC3)n2)cc1 | 50.7% | 53.2% | 20.3% | 10.4% |  |  |  |  |  |  | 
2 | O=[N+]([O-])c1cccc(-c2noc(NC3CCCCC3)n2)c1 | 32% | 11.6% | 9.9% |  | 14.1% |  |  |  |  |  | 
3 | CC(=O)OC[C@H]1O[C@H](OC[C@@H](CN=[N+]=[N-])OC(C)=O)C=C[C@@H]1OC(C)=O |  |  |  |  |  | ≥ 64 µg/mL | ≥ 64 µg/mL | 106 µg/mL (≈ 286 µM) | > 200 µg/mL | < 1.66 | 
4 | CC(=O)OC[C@H]1O[C@H](OC[C@H](Cn2cc(COc3ccc(-c4noc(C)n4)cc3)nn2)OC(C)=O)C=C[C@@H]1OC(C)=O |  |  |  |  |  | ≥ 64 µg/mL | ≥ 64 µg/mL | 112 µg/mL (≈ 191 µM) | 37.7 µg/mL (≈ 64.3 µM) | < 1.74 | < 0.58
5 | CC(=O)OC[C@H]1O[C@H](OC[C@@H](Cn2cc(CN(c3nc(-c4cccc([N+](=O)[O-])c4)no3)C3CCCCC3)nn2)OC(C)=O)C=C[C@@H]1OC(C)=O | 42.2% | 44.7% | 38.4% |  | 27.7% | ≥ 64 µg/mL | ≥ 64 µg/mL | 100 µg/mL (≈ 144 µM) | > 200 µg/mL | < 1.56 | 
6 | C#Cc1ccc(-c2noc(NC3CCCCC3)n2)cc1 | 40.1% | 44.4% | 46% | 34% | 60.7% | 32 µg/mL (≈ 120 µM) | 32 µg/mL (≈ 120 µM) | 19.8 µg/mL (≈ 74.1 µM) | 54.2 µg/mL (≈ 203 µM) | 0.62 | 1.69
7 | CC(=O)OC[C@H]1O[C@H](OC[C@@H](Cn2cc(CN(c3nc(-c4ccc([N+](=O)[O-])cc4)no3)C3CCCCC3)nn2)OC(C)=O)C=C[C@@H]1OC(C)=O | 30.6% | 47.6% | 28.8% | 36.3% | 39.1% | ≥ 64 µg/mL | ≥ 64 µg/mL |  | > 200 µg/mL | 1.25 | 
8 | C#CCN(c1nc(-c2ccc(Br)cc2)no1)C1CCCCC1 |  |  |  |  |  | 32 µg/mL (≈ 88.8 µM) | 32 µg/mL (≈ 88.8 µM) | 15.7 µg/mL (≈ 43.5 µM) | 102 µg/mL (≈ 283 µM) | 0.48 | 3.18
9 | CC(=O)OC[C@H]1O[C@H](OC[C@H](Cn2cc(-c3ccc(-c4noc(NC5CCCCC5)n4)cc3)nn2)OC(C)=O)C=C[C@@H]1OC(C)=O |  |  |  |  |  | ≥ 64 µg/mL | ≥ 64 µg/mL | 16.3 µg/mL (≈ 25.5 µM) | 79.8 µg/mL (≈ 125 µM) | < 0.25 | < 1.24
10 | CC(=O)OC[C@H]1O[C@H](OC[C@@H](Cn2cc(CN(c3nc(-c4ccc(Cl)cc4)no3)C3CCCCC3)nn2)OC(C)=O)C=C[C@@H]1OC(C)=O |  |  |  |  |  | 64 µg/mL (≈ 93.1 µM) | 64 µg/mL (≈ 93.1 µM) | 35.5 µg/mL (≈ 51.7 µM) | 46.9 µg/mL (≈ 68.3 µM) | 0.55 | 0.73
11 | CC(=O)OC[C@H]1O[C@H](OC[C@H](Cn2cc(COc3ccc(-c4noc(NC5CCCCC5)n4)cc3)nn2)OC(C)=O)C=C[C@@H]1OC(C)=O |  |  |  |  |  | 16 µg/mL (≈ 23.9 µM) | 16 µg/mL (≈ 23.9 µM) | 33.3 µg/mL (≈ 49.8 µM) | 99.5 µg/mL (≈ 149 µM) | 2.08 | 6.21
12 | C#CCOc1ccc(-c2noc(N(CC#C)C3CCCCC3)n2)cc1 |  |  |  |  |  | ≥ 64 µg/mL | 64 µg/mL (≈ 191 µM) | 101 µg/mL (≈ 300 µM) | > 200 µg/mL | 1.57 | > 3.12
13 | CCCCCCCCCCc1cn(C[C@@H](CO[C@@H]2C=C[C@H](OC(C)=O)[C@@H](COC(C)=O)O2)OC(C)=O)nn1 |  |  |  |  |  | 64 µg/mL (≈ 119 µM) | 64 µg/mL (≈ 119 µM) | 30.4 µg/mL (≈ 56.5 µM) | 59 µg/mL (≈ 110 µM) | 0.47 | 0.92
14 | C#CCN(c1nc(-c2ccccc2)no1)C1CCCCC1 | 28.6% | 47% | 23.7% | 22.6% |  | ≥ 64 µg/mL | ≥ 64 µg/mL | 32.1 µg/mL (≈ 114 µM) | 109 µg/mL (≈ 386 µM) | < 0.5 | < 1.69
15 | C#CCN(c1nc(-c2ccc([N+](=O)[O-])cc2)no1)C1CCCCC1 | 18.5% | 52.5% | 53.7% |  | 37.2% | ≥ 64 µg/mL | ≥ 64 µg/mL | 26.7 µg/mL (≈ 81.9 µM) | 43.7 µg/mL (≈ 134 µM) | < 0.41 | < 0.68
16 | C#CCN(c1nc(-c2ccc(C#C)cc2)no1)C1CCCCC1 |  |  |  |  |  |  | ≥ 64 µg/mL | 13.1 µg/mL (≈ 42.9 µM) | 27.9 µg/mL (≈ 91.5 µM) | < 0.2 | < 0.43
17 | CC(=O)OC[C@H]1O[C@H](OC[C@@H](Cn2cc(CN(c3nc(-c4ccc(-c5cn(C[C@H](CO[C@@H]6C=C[C@H](OC(C)=O)[C@@H](COC(C)=O)O6)OC(C)=O)nn5)cc4)no3)C3CCCCC3)nn2)OC(C)=O)C=C[C@@H]1OC(C)=O |  |  |  |  |  | ≥ 64 µg/mL | ≥ 64 µg/mL | 117 µg/mL (≈ 111 µM) | 11.8 µg/mL (≈ 11.2 µM) | < 1.82 | < 0.18
18 | C#CCN(c1nc(-c2ccc(C(F)(F)F)cc2)no1)C1CCCCC1 |  |  |  |  |  | 64 µg/mL (≈ 183 µM) | 32 µg/mL (≈ 91.6 µM) | 38.3 µg/mL (≈ 110 µM) | 61.9 µg/mL (≈ 177 µM) | 1.2 | 1.93
19 | CC(=O)OC[C@H]1O[C@H](OC[C@@H](Cn2cc(CN(c3nc(-c4ccc(Br)cc4)no3)C3CCCCC3)nn2)OC(C)=O)C=C[C@@H]1OC(C)=O |  |  |  |  |  | 4 µg/mL (≈ 5.47 µM) | 8 µg/mL (≈ 10.9 µM) | 39.1 µg/mL (≈ 53.5 µM) | 47.6 µg/mL (≈ 65.1 µM) | 4.89 | 5.95
20 | C#CCN(c1nc(-c2ccc(C)cc2)no1)C1CCCCC1 |  |  |  |  |  | 64 µg/mL (≈ 217 µM) | ≥ 64 µg/mL | 17.6 µg/mL (≈ 59.5 µM) | 91.9 µg/mL (≈ 311 µM) | < 0.27 | < 1.43
21 | C#CCN(c1nc(-c2ccc(Cl)cc2)no1)C1CCCCC1 |  |  |  |  |  | 32 µg/mL (≈ 101 µM) | 16 µg/mL (≈ 50.7 µM) | 15.1 µg/mL (≈ 47.9 µM) | 41.3 µg/mL (≈ 131 µM) | 0.95 | 2.58
22 | CC(=O)OC[C@H]1O[C@H](OC[C@@H](Cn2cc(COc3ccc(-c4noc(N(Cc5cn(C[C@H](CO[C@@H]6C=C[C@H](OC(C)=O)[C@@H](COC(C)=O)O6)OC(C)=O)nn5)C5CCCCC5)n4)cc3)nn2)OC(C)=O)C=C[C@@H]1OC(C)=O |  |  |  |  |  | ≥ 64 µg/mL | ≥ 64 µg/mL | > 200 µg/mL | 47 µg/mL (≈ 43.6 µM) |  | < 0.73
23 | CC(=O)OC[C@H]1O[C@H](OC[C@@H](Cn2cc(CN(c3nc(-c4cccc(Br)c4)no3)C3CCCCC3)nn2)OC(C)=O)C=C[C@@H]1OC(C)=O | 52.3% | 59.9% | 45.5% | 27.1% |  |  |  |  |  |  | 
24 | CC[C@@H](CO)NCCN[C@@H](CC)CO [ETHAMBUTOL] |  |  |  |  |  | 1 µg/mL (≈ 4.89 µM) | 1 µg/mL (≈ 4.89 µM) | ≥ 400 µg/mL | > 400 µg/mL |  | 
25 | CO[C@H]1/C=C/O[C@@]2(C)Oc3c(C)c(O)c4c(O)c(c(/C=N/N5CCN(C)CC5)c(O)c4c3C2=O)NC(=O)/C(C)=C\C=C\[C@H](C)[C@H](O)[C@@H](C)[C@@H](O)[C@@H](C)[C@H](OC(C)=O)[C@@H]1C [RIFAMPIN] |  |  |  |  |  | 0.062 µg/mL (≈ 0.0753 µM) | 0.125 µg/mL (≈ 0.152 µM) | 80.4 µg/mL (≈ 97.7 µM) | 176 µg/mL (≈ 214 µM) | 643 | 1410
